VIM-2 inh = VIM-2 metallo-beta-lactamase inhibitors, primary screen, biochemical, epi-absorbance readout, Pseudomonas aeruginosa enzyme; inhibition, % at 5.6 µM; AID 1527, 2009; 290,000 tested, 0.89% active; purified VIM-2, nitrocefin hydrolysis, epi-absorbance fluorescence;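 active = inhibition above the mean of all tested compounds plus 3 SD, cutoff set per screening run, cut at about 7.5% in these data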;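 also: red hydrolysis product quenches plate fluorescence so inhibitors raise well fluorescence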
IMP-1 inhibitor = IMP-1 metallo-beta-lactamase inhibitors, primary screen, biochemical, epi-absorbance readout, Pseudomonas aeruginosa enzyme. inhibition, % at 5.6 µM. purified IMP-1, nitrocefin hydrolysis, epi-absorbance fluorescence. metallo-beta-lactamase IMP-1 (Pseudomonas aeruginosa). AID 1556, 2009. 290,000 tested, 0.45% active;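 active = inhibition above the mean plus 3 SD of all compounds in the same screening run, cut at about 4.5% in these data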
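System: purified IMP-1; amount: IMP-1 0.2 nM before substrate addition; compound: single dose, 5.6 µM; times: 25 °C, 15 min preincubation, 25 min reaction; signal: Epi-absorbance via hydrolysed-nitrocefin quenching of white-plate fluorescence, 480/530 nm, EDTA stop; benchmarks: DMSO with and without IMP-1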
RanGTP-Imp inh = inhibitors of RanGTP-importin-beta interaction, primary screen, biochemical, FRET, CFP-Ran, YFP-importin-beta, homogeneous. AID 2216, 2009. inhibition, % (test concentration not listed). Ran GTPase (GTP-bound) - importin-beta complex. 300,000 tested, 1.1% active. cell-free CFP-Ran/YFP-importin-beta FRET ratio;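 active = more than half of the replicate wells show a fall in the fluorescence ratio signal beyond about 16%, limit read from the data, passing the limit was not always enough; inconclusive = exactly half of the replicate wells pass the set limit; inactive = fewer than half of replicates pass the limit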
Runt-SMMHC FRET = inhibitors of RUNX1 Runt–CBFb-SMMHC binding, primary screen, biochemical, FRET, Cerulean-Runt, Venus-CBFb-SMMHC, uHTS. Cerulean-Runt/Venus-CBFb-SMMHC FRET ratio 530/480, 1 h. inhibition, % at 20 µM. Runt-related transcription factor 1 (Homo sapiens) + Core-binding factor subunit beta …. AID 1434, 2008. 220,000 tested, 0.74% active;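 active = mean inhibition across duplicate retests at 20 µM reaching about 50%, limit read from the data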;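 also: inhibitors lower the FRET ratio by blocking Runt binding to CBFb-SMMHC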
Target sequence (Q01196 whole entry, looked up): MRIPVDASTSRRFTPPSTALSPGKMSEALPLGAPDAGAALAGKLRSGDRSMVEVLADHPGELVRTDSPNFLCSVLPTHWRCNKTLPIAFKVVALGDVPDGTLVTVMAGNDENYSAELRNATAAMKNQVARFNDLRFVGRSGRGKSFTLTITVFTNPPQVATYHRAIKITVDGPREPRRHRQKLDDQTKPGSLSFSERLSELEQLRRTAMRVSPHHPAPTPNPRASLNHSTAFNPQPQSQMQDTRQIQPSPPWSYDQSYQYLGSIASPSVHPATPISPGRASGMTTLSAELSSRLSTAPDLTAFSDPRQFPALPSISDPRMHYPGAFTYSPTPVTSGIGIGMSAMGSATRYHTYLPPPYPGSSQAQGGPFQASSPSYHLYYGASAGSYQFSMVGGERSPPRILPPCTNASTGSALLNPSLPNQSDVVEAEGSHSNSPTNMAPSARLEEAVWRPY
Target sequence (Q13951 whole entry, looked up): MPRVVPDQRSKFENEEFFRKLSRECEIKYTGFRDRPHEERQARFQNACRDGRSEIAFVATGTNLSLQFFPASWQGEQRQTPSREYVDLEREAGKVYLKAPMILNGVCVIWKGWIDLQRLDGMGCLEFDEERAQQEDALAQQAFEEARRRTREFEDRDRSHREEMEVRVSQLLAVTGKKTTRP
Runt-CBFb FRET = inhibitors of RUNX1 Runt–CBFb binding, primary screen, biochemical, FRET, Cerulean-Runt, Venus-CBFb, uHTS. Runt-related transcription factor 1 (Homo sapiens) + Core-binding factor subunit beta …. Cerulean-Runt/Venus-CBFb FRET ratio 530/480, 1 h. inhibition, % at 20 µM. 220,000 tested, 0.46% active;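 active = inhibition over about 50% at 20 µM in the single-dose screen, limit read from the data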
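test system = Cerulean-tagged RUNX1 Runt domain (FRET donor) fusion protein | reagent = Venus-CBFb binding partner, 100 nM | incubation = protein complex preformed 1 h, compound exposure 1 h, room temperature, dark | detection = FRET fluorescence | read-out basis = loss of energy transfer signal | controls = 5 µM unlabeled CBFb as full-inhibition high control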
YIC FRET counter = YIC intramolecular FRET probe signal interference, dose response, counter-screen for RanGTP-importin-beta inhibitor project, biochemical, fluorescence FRET | shares compounds with RanGTP-Imp inh | Purified YIC probe, intramolecular FRET ratio YFP/CFP | IC50, µM | 1,000 tested, 40% active | AID 435026, 2010;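 active = fitted half-maximal inhibitory concentration no more than tenfold above the top dose tested; inconclusive = flat fit with 30 to 70% activity, or poor fit; inactive = half-maximal concentration beyond tenfold above the top dose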
Numbers stand for hits; - = inactive; ? = inconclusive; . = no result given. In the library only some 2.6% were active in any assay of this set; here they are far more common.

SMILES	VIM-2 inh	IMP-1 inhibitor	RanGTP-Imp inh	Runt-SMMHC FRET	Runt-CBFb FRET	YIC FRET counter
CCC(C)(C)c1ccc(OC(=O)c2cccnc2Cl)cc1	-	-	-	.	.	.
CCCc1c2ccccc2nc2ccccc12	-	-	21	52	-	9.6
COc1cc(NC(=O)CSc2nnc(-c3ccncc3)o2)cc(OC)c1OC	-	-	-	.	.	.
Cc1cccc(NS(=O)(=O)c2ccc(C(=O)N3CCCCCC3)cc2)c1C	.	.	17.1	.	.	-
COc1ccc(CNCc2c(O)c(Cl)cc3c(C)c(C)c(=O)oc23)c(OC)c1	-	-	18	.	.	7
Cc1cccc(C)c1N=Nc1c(C)cc(O)cc1C	-	-	-	.	.	.
CCN(CC)S(=O)(=O)c1ccc(N2CCOCC2)c(NC(=S)NC(=O)c2ccco2)c1	-	-	-	-	-	.
O=C(c1cc2ccccc2oc1=O)N1CCN(CCc2ccccc2)CC1	-	-	33	77	-	7.3
Cc1ccc(C2=CC(c3ccccc3)n3ncnc3N2)cc1 (stereo not given)	.	.	-	.	.	.
CCOC(=O)c1c(NC(=O)CSc2nnc(-c3c[nH]c4ccccc34)n2CCOC)sc2c1CCCC2	-	-	-	-	-	.
O=C(/C=C/c1ccccc1[N+](=O)[O-])N1CCN(c2ccc(F)cc2)CC1	-	-	24	-	-	-
CC(C)(C)C(=O)Nc1ccc(/C=C/C(=O)c2ccco2)cc1	-	-	-	.	.	.
COc1ccc(-c2csc(NC(C)c3nc4cc(C(F)(F)F)ccc4n3CCOCCO)n2)cc1 (stereo not given)	.	.	-	.	.	.
Cc1ccc(-c2oc3ccccc3c(=O)c2O)cc1	-	-	22	-	-	17
O=C(c1cccc(-c2ccccc2)c1)N1CC[C@@H](N2CCC(O)CC2)[C@H](O)C1	-	-	24.6	.	.	-
CN1CCN(C(=O)c2ccc(OCCOc3ccccc3)cc2)CC1	-	-	-	.	.	.
C#CCOc1ccc(C2C3=C(CC(C)(C)CC3=O)N(CC(=O)O)C3=C2C(=O)CC(C)(C)C3)cc1OC	-	-	22	.	.	39
O=C(CN1CC(=O)Oc2ccccc21)NCc1ccco1	-	-	19	-	-	-
CC(C)NC(=O)c1onc(CSc2ccc(F)cc2)c1C(=O)NC(C)C	.	.	-	.	.	.
Nc1nonc1C(=O)N/N=C\c1cc2c(cc1Cl)OCO2	-	-	.	.	.	.
Oc1c(C=Nc2ccccc2)sc(=S)n1Cc1ccccc1	-	-	39	-	-	44
O=C(NC(=S)NCCO)c1sc2ccccc2c1Cl	-	-	-	-	-	.
O=C(Nc1nonc1NC(=O)c1cccs1)c1cccs1	-	-	21.1	-	-	-
COC(=O)C(C)Oc1ccc2c(c1)O/C(=C\c1ccco1)C2=O (stereo not given)	-	-	20.8	.	.	17.4
Cc1ccccc1NC(=S)N1CCN(c2ccccc2Cl)CC1	-	-	-	.	.	.
SMILES	VIM-2 inh	IMP-1 inhibitor	RanGTP-Imp inh	Runt-SMMHC FRET	Runt-CBFb FRET	YIC FRET counter
S=C(NCC1CCCO1)N1CCc2ccccc2C1 (stereo not given)	-	-	-	.	.	.
COc1cc([C@@H]2[C@H]3CN(C)CC=C3C(C#N)=C(N)C2(C#N)C#N)cc2c1OCO2	-	-	24	62	-	5.7
NS(=O)(=O)c1ccc(CCNC(=O)C(=O)c2c[nH]c3ccccc23)cc1	-	-	17	-	-	-
OCCC1CN(Cc2cccn2-c2cccnc2)CCN1Cc1ccc(F)cc1 (stereo not given)	-	-	27	-	-	-
Cc1ccc(C2NC(=O)c3c(sc(C)c3C)N2)c(O)c1 (stereo not given)	-	-	24	-	-	-
COc1cc(/C=C(\C#N)C(=O)Nc2cccc3ncccc23)cc(OC)c1OC	-	-	36	-	-	-
COc1cc(C(=O)NCCCNc2nc3cc(C)cc(C)c3cc2C#N)cc(OC)c1OC	-	-	20.9	72.9	.	27.8
N=c1c(C(=O)NCC2CCCO2)cc2c(=O)n3ccccc3nc2n1C1CCCCC1 (stereo not given)	-	-	-	.	.	.
C=CCn1c(SCC(=O)N2CCCCC2)nnc1-c1ccncc1	-	-	36.4	-	-	-
COC(=O)c1ccccc1NC(=O)CCC(=O)N1CC(C)Oc2ccc(C)cc21 (stereo not given)	-	-	-	.	.	.
O=c1cn[nH]c2ccccc12	-	-	21	-	-	-
O=C(CCN1C(=O)S/C(=C\c2ccccc2)C1=O)NC1CCS(=O)(=O)C1 (stereo not given)	-	-	-	.	.	.
Cc1ccc(-c2onc3ccc(C4(C)OCCO4)cc23)cc1	-	-	-	-	-	.
Cc1cc(C(=O)N/N=C2\CC(=O)CC(C)(C)C2)c(C)n1-c1ccc(F)cc1	-	-	-	-	-	.
O=C(O)/C=C/C(=O)NNc1ncnc2ccccc12	-	-	-	-	-	.
O=C(CSc1ccc(F)cc1)Nc1ccc2c(c1)C(=O)NC2=O	-	-	-	.	.	.
O=C(N/N=C/c1ccc(-c2ccccc2Cl)o1)c1ccccc1	-	-	21	-	-	-
Cn1c(=O)c2c(nc(SCCN3CCOCC3)n2Cc2ccccc2Cl)n(C)c1=O	-	-	-	-	-	.
COc1ccc(-c2nc(C(=O)O)cs2)cc1OC	-	-	-	-	-	.
COc1ccc(CCn2c(C)nc3ccccc3c2=O)cc1OC	-	-	23	-	-	-
CC1(C)CC(=O)C=C(Nc2ccc(S(N)(=O)=O)cc2)C1	-	-	22	-	-	-
COc1ccc(CCN2CC(C(=O)NCCc3ccccn3)CCC2=O)cc1 (stereo not given)	-	-	-	.	.	.
COc1ccccc1N(CC(=O)NCCSc1ccc(Cl)cc1)S(C)(=O)=O	-	-	-	-	-	.
CCN(CC)S(=O)(=O)c1ccc(NC(=O)c2ccc(Sc3nncn3C)c([N+](=O)[O-])c2)cc1	-	-	23.3	-	-	-
COc1cc(/C=N/NC(=O)C2CC(=O)N(c3ccc(C)cc3)C2)cc(OC)c1OC (stereo not given)	-	-	-	.	.	.
SMILES	VIM-2 inh	IMP-1 inhibitor	RanGTP-Imp inh	Runt-SMMHC FRET	Runt-CBFb FRET	YIC FRET counter
Cc1nc2ccc(NC(=O)c3nn(CC(C)C)c(=O)c4ccccc34)cc2s1	-	-	20	-	-	-
CCCCn1c(N)c(N(CCC(C)C)C(=O)c2ccc(N3CCCC3=O)cc2)c(=O)[nH]c1=O	.	.	-	.	.	.
COc1cc(/C=N/Nc2snc(SC)c2C#N)ccc1O	-	-	-	-	-	.
CCOC(=O)c1c(NC(=O)CN2CCCc3ccccc32)sc(C(C)=O)c1C	-	-	21	-	-	-
CCC(=O)c1ccc(OCCn2cncn2)cc1	-	-	-	-	-	.
CC(C)(C)C(=O)N(Cc1ccc(Cl)cc1)c1cnccn1	-	-	?	.	.	.
Cn1c(=O)oc2cc(S(=O)(=O)NCCC(=O)N3CC=C(c4ccccc4)CC3)ccc21	-	-	18	-	-	-
Cc1cc(OCC(=O)N2CCc3ccccc3C2)c(C)cc1Br	-	-	-	.	.	.

From PubChem
